Data taken from the RNAGym collection of RNA variant scans (doi:10.1126/science.aae0568).
Variants at the floor of the assay were thinned out.

B1: tRNA (parent)
chain: GUUCCGUUGGCGUAAUGGUAACGCGUCUCCCUCCUAAGGAGAAGACUGCGGGUUCGAGUCCCGUACGGAACG

Variants of: B1
Test: yeast fitness relative to wild type (ratio to wild type); higher = fitter; tRNA-Arg(CCU), competitive growth, 37 C, YPD
Method in brief: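 A pool of Saccharomyces cerevisiae strains, each with a tRNA-Arg(CCU) gene variant at the native genomic locus, was competed in YPD at 37°C for 24 hours across six parallel replicates. The variants had been chemically synthesised at a 3% per-site mutation rate over 69 sites, and gene amplicons before and after competition were read by 100-nucleotide paired-end sequencing. Darwinian fitness relative to wild type rested on changes in genotype frequencies. Genotypes required ≥ 100 starting reads, and estimates < 0.5 were set to 0.5.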

Q: With GUUCCGAAGCCGUAAUGGUAACGCGUGUCCCUCGUAAGGAGGAGACUGCGGGUUUGAGUCCCGUACGGAACG as the variant, how does the yeast fitness read?
A: The yeast fitness was at most 0.5.

Q: Which yeast fitness does the source give for GUUCCGUUGGCGUAUUGGUAACGCGUCUCCCUCCUAAGGAGAAGACUGCGGGUUCGAGUCCCGUAAGGAACG here?
A: Its yeast fitness is 0.649.

Q: For GUUCCGUUGGCGUAGUGGUAACGCGUCUCCCUCCUAAGGAGAAGACUGGGGGUUCGAGUCCCCUACGGAACG, which yeast fitness is on record?
A: The yeast fitness was 0.594.

Q: Which yeast fitness does the source give for GUCCCGUUGGCGUAAUGAUAACGCGUCUCCCUCCUAAGGAGAAGACUGCGGGUUCGAGUCCCGUACGGAACG here?
A: Its yeast fitness is 0.916.

Q: With GUUCCGUUGGCGUAAUGGUAACGCGUACGCCUCCUAAGGAGAAGACUGCGGGUUCGAGUCCCGUACGGAGCG as the variant, how does the yeast fitness read?
A: The yeast fitness was at most 0.5.

Q: For GAUCUGUUGGCGUAAUGGUAACGCGUCUCCCUCCUAAAGAGAAGACUGCGGGUUAGAGUCCCGUACGGAACG, which yeast fitness is on record?
A: Its yeast fitness is at most 0.5.

Q: With GUUCCGUUGGCGUAAUGGUAAGGCGUCUCGCUCCUAAGGAGAAGACUGCAGGUUCGUGUCCCGUACGGAGCG as the variant, how does the yeast fitness read?
A: Its yeast fitness is at most 0.5.

Q: Which yeast fitness does the source give for GUUCGGUUGGGGUAAUGGUCACGCGUCUCCCUUUUAAGGAGAAGACUGCGGGUUCGAGUCGCGUACGGAACG here?
A: Its yeast fitness is 0.529.

Q: Which yeast fitness does the source give for GUUCCGUUGGCGUAAUGGUAACGCGUCUCCCUCCUAAGGAGAUGACUGCGGGUUCGAGUCCCGUGUGGAACG here?
A: The yeast fitness was 0.794.

Q: For GUUCCGUUGGCGUAAUGGUAACGCGUCUCCCUCCUAAGGAGUAGACUGGGGGUUAGAGUCCCGUACGGAACG, which yeast fitness is on record?
A: The yeast fitness was at most 0.5.

Q: For GUUCCGUUGCCGUAAUGGUAACGCGUCUCCCUCGUAAGGAGAAGACUGCGGGUUCGAGUCCCGUACGGAACG, which yeast fitness is on record?
A: The yeast fitness was 0.501.

Q: With GUUCCGUUGGCGUAAUGGUAACGCGUCUCCCUCUUAUGGAGAAGAAUGCGAGUUCGAGUCCCGUACGGAACG as the variant, how does the yeast fitness read?
A: The yeast fitness was 0.567.

Q: For GUUCCGUUGGCGUAAAGGUAAAGCGUCUCCCUCCUAAGGAGAAGACUGCGGGUUCGAGUCCCGUACGGAACG, which yeast fitness is on record?
A: The yeast fitness was 0.941.

Q: With GUUCCGUUAGCGUAAUGGUAACGCGUCUCCCUCCUAAGGAGAGGACUGCGGGUUCGAGACCCGUACGGGACG as the variant, how does the yeast fitness read?
A: Its yeast fitness is at most 0.5.

Q: With GUUCCGUUGGGGUAUUGGUAACGCGUCUCCCUCCUUAGGAGAAGACUGCGGGUUCGAGUCCCGUACGGAACG as the variant, how does the yeast fitness read?
A: Its yeast fitness is at most 0.5.

Q: Which yeast fitness does the source give for GUCCCGUUGGCAUAAUGGUAACGCGUCUCCCUCCUAAGGAGAAGUCUGCGGGUUUGAGUCCCGUACGGAACG here?
A: Its yeast fitness is at most 0.5.

Q: Which yeast fitness does the source give for GUUCCGUUGGCGUAAUGGUAACGCGUCUCCGUCCUAAGGAGAAGACUACGGGUUAGAGUCCAGUACGGAACG here?
A: The yeast fitness was at most 0.5.

Q: Which yeast fitness does the source give for GUUCGGUUGGCGUUAUGGUAACGGGUCUCCCUCCUAAGGAGAAGACUGCGGGUUCGAGUCCCGUACGGAUCG here?
A: Its yeast fitness is at most 0.5.

Q: For GUAUCGAUGGCGUAAUGGUAACGUGUCUCCCUCCUAAGGAGAAGACUGCGGGUUCGAGUCCCGUACGGAGCG, which yeast fitness is on record?
A: Its yeast fitness is at most 0.5.

Q: With GUUCCGUUGGCGUAAUGGUAACGAGUCUCCCUCCUAAGGAGAAGACUCCGGGUUCGAGUCCCGUACGGAACG as the variant, how does the yeast fitness read?
A: The yeast fitness was 0.621.

Q: With GUUCCGCUGGCGUCAUGGUAACGCGUCUCCCUCCUAAGGAGAAGACUGCGGGUUCGAGUCCCGUCCGGAACG as the variant, how does the yeast fitness read?
A: The yeast fitness was 0.533.

Q: With GAUCCAUUGGCGUAAUGGUAACGCGUCUCCCUCCUAAGGAGAAGACUGCGGGUUCGAGUCCCGUACGGAACG as the variant, how does the yeast fitness read?
A: The yeast fitness was 0.775.

Q: For GUUCCGUUGGCGUAAUGGUAACGCGUCUCCCUCCUAACGAGAAGACUGCGGGUUCGAGUACCGUACGGAGCG, which yeast fitness is on record?
A: Its yeast fitness is 0.582.

Q: For GUUCCGUUGGCGUAAUGGUAACGCGUCUUCCUGCUAAGGAGAAGACUGCGGGUUCGAGUCCCGUACGGUACG, which yeast fitness is on record?
A: The yeast fitness was at most 0.5.

Q: Which yeast fitness does the source give for GUUGCGUUGGCGUAUUGGUAACGCGUCUCCCUACUAAGGAGAAGACUGCGGGUUCGAGUCCCGUACGCAACG here?
A: Its yeast fitness is at most 0.5.

Q: For GUUCCGUCGGCGUAAUGAUAACGCGUCUCCCUCCUAAGGAGAAGUCUGCGGGUUCGAGUCCCGUACCGAACG, which yeast fitness is on record?
A: The yeast fitness was 0.552.

Q: Which yeast fitness does the source give for GUUCCGUUGGCCUAAUGGUAACGCGUCUCCCUCCUAAGGACAAGAUUGCGGGUUCGAGUCCCGUACGGAACG here?
A: Its yeast fitness is 0.596.

Q: For GUUCCGUUGGCGUAAUGGUAACGCGUCUCCUUCCUAACGAGAAGACUGCGGGUUCGAGUCCCAUACGCGACG, which yeast fitness is on record?
A: Its yeast fitness is 0.673.

Q: With GUUCCGUUGGCGUAAUGGUAACGAGUCUCCCUCCUAAGGAGAAGACUGCGGGUUCGAGUCCCGUACAGAACG as the variant, how does the yeast fitness read?
A: The yeast fitness was 0.709.

Q: For GUUCCGUUGGCGUAAUGGUAACGCGUCUCCCUUCCAAGGAGAAGACUGCGGGUUCGAGUCCCGUACGGAACG, which yeast fitness is on record?
A: The yeast fitness was 0.579.

Q: Which yeast fitness does the source give for GUUCUGUUGGCGUAAUGGUAACGCGUGACGUUCCUAAGGAGAAGACUGCGGGUUCGAGUCCCGUACAGAACG here?
A: Its yeast fitness is at most 0.5.

Q: With GUUCCGUUGGCGUAAUGGUAACGGGUCUCCCUCCUAAGGAGAAGAUUGCGGGUUCGAGUCCCGUACGGAUCG as the variant, how does the yeast fitness read?
A: Its yeast fitness is 0.642.

Q: With GUUCCGUUGGCGUAAUAGUAAUGCGUCCCCCUCCUAAGGAGAAGACUGCGGGUUCGAGUCCCGUUCGGAACG as the variant, how does the yeast fitness read?
A: Its yeast fitness is at most 0.5.

Q: With GUUCCGUUGGUGUGAUGGUAACGCGUCUCCCUCCUAAGGAGAAGACUGCGGGUUCGAGUCCCGUACGGAACG as the variant, how does the yeast fitness read?
A: Its yeast fitness is 0.865.

Q: With GUUCCGUUGGCGUGAUGGUAACGCGUCUCCCUCCUAAGGAGAAGACUGCGGGUUCCAGUCCCGUACGGAACG as the variant, how does the yeast fitness read?
A: The yeast fitness was 0.611.

Q: Which yeast fitness does the source give for GUUCCGUUGGCGUAAUGGUAACGCGUCUUCUUCCUAAGGACAAGACUGCGGGUUCGAGUCCCGUACGGAACG here?
A: Its yeast fitness is at most 0.5.

Q: Which yeast fitness does the source give for GUUCCGUUGGCGUAAUGCUAACGCGUCUCCCUCCUAAGGAGAAGACUGCGGGCUCGAGUCUCGUACGGAACG here?
A: Its yeast fitness is at most 0.5.
